As a reminder, the inhibition is the percentage by which the read-out fell short of the control. For orientation: IC50 means the concentration that inhibits the measured activity by half. A lower IC50 goes with greater potency in that assay.

The target in test [1] is T1, 3',5'-cyclic-AMP phosphodiesterase 4B (Homo sapiens, UniProt Q07343). Nature of the test: Inhibition of recombinant His-tagged PDE4B expressed in Sf9 cells using cAMP as substrate at 30 uM preincubated for 15 mins prior substrate addition measured after 1 hr by […]. In a few lines: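 In-house purified PDE4B (10 ng) was preincubated 15 min with compound or DMSO vehicle, followed by 1 h with cAMP substrate. After stop solution, detection reagent was applied for 10 min in the dark and luminescence (RLU) was read. % inhibition was taken against vehicle-control RLU and reported as the average with SD.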

For test [2], the target named is 3',5'-cyclic-AMP phosphodiesterase 4D (Homo sapiens) (UniProt Q08499). Nature of the test: Inhibition of PDE4D using cAMP as substrate at 30 uM preincubated for 15 mins prior substrate addition measured after 1 hr by […]. In a few lines: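 Commercially sourced PDE4D (0.5 ng) was preincubated 15 min with compound or DMSO vehicle, then incubated 1 h with cAMP substrate. The reaction was halted with stop solution, and detection reagent was added for 10 min in the dark. Luminescence (RLU) was read, and % inhibition = (vehicle RLU − inhibitor RLU)/vehicle RLU × 100.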

The target of test [3] is T1, 3',5'-cyclic-AMP phosphodiesterase 4B.

T1 sequence (Q07343 whole entry): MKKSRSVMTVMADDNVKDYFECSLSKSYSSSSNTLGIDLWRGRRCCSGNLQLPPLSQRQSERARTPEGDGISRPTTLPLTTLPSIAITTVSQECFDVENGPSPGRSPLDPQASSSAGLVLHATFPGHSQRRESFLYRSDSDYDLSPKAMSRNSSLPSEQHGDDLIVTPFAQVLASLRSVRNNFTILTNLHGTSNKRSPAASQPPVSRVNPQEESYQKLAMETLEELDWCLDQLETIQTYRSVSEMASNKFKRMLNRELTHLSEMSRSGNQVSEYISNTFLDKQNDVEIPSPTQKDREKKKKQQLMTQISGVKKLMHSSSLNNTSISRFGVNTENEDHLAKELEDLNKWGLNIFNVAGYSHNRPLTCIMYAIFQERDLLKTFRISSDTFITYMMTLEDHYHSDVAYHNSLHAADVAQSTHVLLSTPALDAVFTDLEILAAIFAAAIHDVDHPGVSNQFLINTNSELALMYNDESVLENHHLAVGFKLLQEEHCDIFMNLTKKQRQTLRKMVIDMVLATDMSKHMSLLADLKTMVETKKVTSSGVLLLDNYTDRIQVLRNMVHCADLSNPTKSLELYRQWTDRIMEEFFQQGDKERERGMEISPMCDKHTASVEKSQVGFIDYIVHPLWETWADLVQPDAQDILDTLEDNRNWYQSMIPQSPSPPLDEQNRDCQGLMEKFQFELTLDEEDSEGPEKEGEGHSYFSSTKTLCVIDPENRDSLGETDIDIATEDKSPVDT
Sequence of 3',5'-cyclic-AMP phosphodiesterase 4D (Homo sapiens) (Q08499 whole entry): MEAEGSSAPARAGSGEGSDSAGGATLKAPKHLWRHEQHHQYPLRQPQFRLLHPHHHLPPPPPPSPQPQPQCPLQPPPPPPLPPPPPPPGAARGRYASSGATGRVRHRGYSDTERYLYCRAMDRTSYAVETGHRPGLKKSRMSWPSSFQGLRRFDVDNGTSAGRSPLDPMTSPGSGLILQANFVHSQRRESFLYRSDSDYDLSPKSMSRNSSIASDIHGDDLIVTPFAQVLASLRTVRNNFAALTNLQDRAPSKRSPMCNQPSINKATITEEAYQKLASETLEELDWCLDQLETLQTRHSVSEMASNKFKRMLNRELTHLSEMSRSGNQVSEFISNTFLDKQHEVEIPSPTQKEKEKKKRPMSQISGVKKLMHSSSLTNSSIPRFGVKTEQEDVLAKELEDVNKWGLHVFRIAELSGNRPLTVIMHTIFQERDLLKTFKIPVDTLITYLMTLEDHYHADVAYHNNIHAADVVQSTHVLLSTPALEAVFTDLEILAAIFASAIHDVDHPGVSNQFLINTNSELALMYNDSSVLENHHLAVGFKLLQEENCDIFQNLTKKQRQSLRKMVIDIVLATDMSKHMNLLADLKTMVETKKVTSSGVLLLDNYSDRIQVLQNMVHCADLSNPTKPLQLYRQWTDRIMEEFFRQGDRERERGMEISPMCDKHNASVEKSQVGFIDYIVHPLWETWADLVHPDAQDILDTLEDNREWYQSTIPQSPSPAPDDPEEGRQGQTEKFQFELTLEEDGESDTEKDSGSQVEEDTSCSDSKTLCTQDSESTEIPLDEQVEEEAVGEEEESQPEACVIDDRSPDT

In the case of `CC1(C)Cc2cnn(-c3ccc(Br)cc3)c2-c2cc(Br)ccc21`, the inhibition in test [1] worked out at 60.3%.
The same measure, in the same setting: the figure for `CC1(C)Cc2cnn(-c3ccc(F)cc3)c2-c2cc(NS(=O)(=O)c3ccccc3)ccc21` is 75.6%; for `Cc1ccc(-n2ncc3c2-c2cc(Br)ccc2C(C)(C)C3)cc1` it is 64.9%.
For the compound `CC1(C)Cc2cnn(-c3ccc(F)cc3)c2-c2cc([N+](=O)[O-])ccc21`, the inhibition in test [1] is 66.8%.
Take `CC1(C)Cc2cnn(C(C)(C)C)c2-c2cc(Br)ccc21`: the inhibition in test [1] was found to be 71.4%; in test [2] it was 41.7%.
As to `CC1(C)Cc2cnn(-c3ccccc3)c2-c2cc(Br)ccc21`, the inhibition in test [1] was found to be 76.2%; in test [2], 50%. Also, the IC50 in test [3] stood at 4.57 µM.
As for `CC(C)n1ncc2c1-c1cc(Br)ccc1C(C)(C)C2`, in test [1], the inhibition stood at 56.8%.
For `CC1(C)Cc2cnn(-c3ccccc3)c2-c2cc([N+](=O)[O-])ccc21`, the inhibition in test [1] turned out to be 72.1%; in test [2], 55.8%.
Regarding `CC1(C)Cc2cnn(-c3ccc(Cl)cc3)c2-c2cc(Br)ccc21`, the inhibition in test [1] came out at 68.1%.
The same measure, in the same setting: the figure for `Cc1ccc(-n2ncc3c2-c2cc([N+](=O)[O-])ccc2C(C)(C)C3)cc1` is 68.2%.
Turning to `Cc1cccc(-n2ncc3c2-c2cc([N+](=O)[O-])ccc2C(C)(C)C3)c1C`, the inhibition in test [1] stood at 72.7%; in test [2] it was 54.9%.
In the same order, the values of `CC1(C)Cc2cnn(-c3ccc(F)cc3)c2-c2cc(Br)ccc21` are 72.2% and 65.4%.
For `CC1(C)Cc2cnn(-c3ccc(F)cc3)c2-c2cc(NS(C)(=O)=O)ccc21`, the inhibition in test [1] was found to be 75.1%.
On the same count and under the same terms, with `CC1(C)Cc2cnn(-c3ccc(C(F)(F)F)cc3)c2-c2cc(Br)ccc21` the figure was 42.2%.
